Source: ChEMBL document CHEMBL3797175, “Discovery of 6-(difluoro(6-(4-fluorophenyl)-[1,2,4]triazolo[4,3-b][1,2,4]triazin-3-yl)methyl)quinoline as a highly potent and selective c-Met inhibitor” (Eur J Med Chem, 2016)

Tests used:
[1] = target: T1, TPR/MET fusion protein (Mus musculus) (UniProt P16056+F6ZDS4); test: Inhibition of TPR-MET in mouse […] cells assessed as inhibition of cell proliferation at 1 uM after 72 hrs by SRB or MTT assay relative to control; type: cell-based
Outline: (§1)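 Cells seeded, exposed next day to a range of concentrations for 72 h. Growth read by sulforhodamine B or MTT. IC50 from four-parameter concentration-response fit. Each concentration tested at least in triplicate, with at least 2 experiments.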

[2] = target: T1, TPR/MET fusion protein (Mus musculus); test: Inhibition of TPR-MET in mouse […] cells assessed as inhibition of cell proliferation at 10 uM after 72 hrs by SRB or MTT assay relative to control; type: cell-based; outline: as §1
[3] = Half life in Sprague-Dawley rat at 2 mg/kg, iv administered as single dose; type: ADME, organism-based; settings: in vivo
Outline: (§2)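 Male Sprague Dawley rats (n=3), single dose. iv 2 mg/kg in 1% DMA/9% Cremophor/90% saline. po 10 mg/kg in 0.5% CMC-Na. Where iv was 10 mg/kg: 10% DMSO/10% Tween 80/80% (40% PEG40); po in that case in 10% DMSO/5% Tween 80/85% saline.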

[4] = AUC (0 to infinity) in Sprague-Dawley rat at 10 mg/kg, po administered as single dose; type: ADME, organism-based; parameters: dose 10 mg/kg, route oral, time infinity; settings: in vivo
[5] = Volume of distribution at steady state in Sprague-Dawley rat at 2 mg/kg, iv administered as single dose; type: ADME, organism-based; settings: in vivo, read-out: Vdss
Outline: (§3)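 Male Sprague-Dawley rats (n=3), single dose. IV 2 mg/kg in 1% DMA/9% Cremophor/90% saline; PO 10 mg/kg in 0.5% CMC-Na. For one compound, IV 10 mg/kg in DMSO/Tween 80/PEG40 and PO 10 mg/kg in 10% DMSO/5% Tween 80/85% saline.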

[6] = Clearance in Sprague-Dawley rat at 2 mg/kg, iv administered as single dose; type: ADME, organism-based; settings: in vivo; outline: as §2
[7] = Antitumor activity against human EBC1 cells xenografted in athymic nude mouse assessed as tumor growth inhibition at 25 mg/kg, po bid for 21 days measured twice a week during compound dosing relative to control; type: functional; settings: EBC-1, po, 504 h, read-out: TGI
Outline: (§4)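 Nude mice bearing s.c. tumours. Cells were first grown s.c. to 700–800 mm³, then 1.5 mm³ fragments were transplanted s.c. into the right flank. Mice were randomised at 100–200 mm³ (n=6 treated, n=12 vehicle) and dosed orally twice daily for 21 days. Caliper measurement twice weekly; TV = length×width²/2. TGI taken on the final day versus vehicle; Student's t test.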

[8] = Tmax in Sprague-Dawley rat at 10 mg/kg, po administered as single dose; type: ADME, organism-based; settings: in vivo; outline: as §3
[9] = Cmax in Sprague-Dawley rat at 10 mg/kg, po administered as single dose; type: ADME, organism-based; parameters: dose 10 mg/kg, route oral; settings: in vivo; outline: as §2
[10] = Antitumor activity against human EBC1 cells xenografted in athymic nude mouse assessed as tumor growth inhibition at 12.5 mg/kg, po bid for 21 days measured twice a week during compound dosing relative to control; type: functional; settings: EBC-1, po, 504 h, read-out: TGI; outline: as §4
[11] = Oral bioavailability in Sprague-Dawley rat at 10 mg/kg administered as single dose; type: ADME, organism-based; settings: in vivo; outline: as §3
Mus musculus = test: Toxicity in athymic nude mouse xenografted with human EBC1 cells assessed as body weight loss at 25 mg/kg, po bid for 21 days measured twice a week during compound dosing; type: organism-based; settings: in vivo, 504 h
Outline: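 Nude mice carrying s.c. EBC-1 tumor fragments, randomized at 100–200 mm³ (n=6 treated, n=12 vehicle). Dosed orally twice daily for 21 days. Body weight and caliper tumor volume measured twice weekly.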

[12] = Clearance in Sprague-Dawley rat at 10 mg/kg, iv administered as single dose; type: ADME, organism-based; settings: in vivo; outline: as §2
[13] = Volume of distribution at steady state in Sprague-Dawley rat at 10 mg/kg, iv administered as single dose; type: ADME, organism-based; settings: in vivo, read-out: Vdss; outline: as §3
[14] = Half life in Sprague-Dawley rat at 10 mg/kg, iv administered as single dose; type: ADME, organism-based; settings: in vivo; outline: as §2
[15] = target: Hepatocyte growth factor receptor (Homo sapiens, UniProt P08581); test: Inhibition of recombinant c-Met (unknown origin) using poly (Glu, Tyr) 4:1 as substrate incubated for 60 mins by ELISA
Sequence of Hepatocyte growth factor receptor (P08581 whole entry): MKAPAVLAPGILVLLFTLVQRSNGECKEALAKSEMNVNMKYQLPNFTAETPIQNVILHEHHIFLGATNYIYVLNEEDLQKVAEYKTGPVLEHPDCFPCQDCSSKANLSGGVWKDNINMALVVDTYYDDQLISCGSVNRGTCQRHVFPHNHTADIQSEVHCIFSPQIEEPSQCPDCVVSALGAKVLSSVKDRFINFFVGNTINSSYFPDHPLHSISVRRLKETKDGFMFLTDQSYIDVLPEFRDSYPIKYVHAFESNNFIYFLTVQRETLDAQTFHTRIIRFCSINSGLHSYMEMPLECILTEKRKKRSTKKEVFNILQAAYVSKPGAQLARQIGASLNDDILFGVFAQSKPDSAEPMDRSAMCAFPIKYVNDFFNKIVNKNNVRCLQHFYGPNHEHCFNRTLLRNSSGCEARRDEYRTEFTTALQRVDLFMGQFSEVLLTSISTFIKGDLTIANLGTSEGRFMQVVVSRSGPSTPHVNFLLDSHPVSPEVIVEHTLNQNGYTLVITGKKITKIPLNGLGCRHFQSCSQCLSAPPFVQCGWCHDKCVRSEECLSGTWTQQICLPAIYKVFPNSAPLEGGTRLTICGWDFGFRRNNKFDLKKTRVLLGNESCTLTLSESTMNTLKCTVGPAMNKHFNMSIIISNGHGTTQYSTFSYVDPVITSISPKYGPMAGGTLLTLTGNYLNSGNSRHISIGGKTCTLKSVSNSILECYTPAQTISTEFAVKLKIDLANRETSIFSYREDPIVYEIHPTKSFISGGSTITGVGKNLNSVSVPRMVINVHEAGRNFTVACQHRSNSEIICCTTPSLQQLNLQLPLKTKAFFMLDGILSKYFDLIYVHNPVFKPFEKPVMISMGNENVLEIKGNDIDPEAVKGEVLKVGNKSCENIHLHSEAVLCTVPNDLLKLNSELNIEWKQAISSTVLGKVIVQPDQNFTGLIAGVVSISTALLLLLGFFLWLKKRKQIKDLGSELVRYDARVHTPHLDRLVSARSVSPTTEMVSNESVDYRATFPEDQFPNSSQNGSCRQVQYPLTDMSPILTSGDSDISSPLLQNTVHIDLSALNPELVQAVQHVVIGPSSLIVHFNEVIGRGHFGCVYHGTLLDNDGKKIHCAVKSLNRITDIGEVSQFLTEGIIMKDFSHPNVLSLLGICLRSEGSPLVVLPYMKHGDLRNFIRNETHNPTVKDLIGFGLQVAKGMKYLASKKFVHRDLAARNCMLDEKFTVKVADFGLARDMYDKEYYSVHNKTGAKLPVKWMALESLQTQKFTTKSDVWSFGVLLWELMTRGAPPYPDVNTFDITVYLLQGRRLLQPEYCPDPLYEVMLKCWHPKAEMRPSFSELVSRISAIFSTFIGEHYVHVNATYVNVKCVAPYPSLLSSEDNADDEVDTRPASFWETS

T1 sequence (F6ZDS4 whole entry partner, the tested form may be a part): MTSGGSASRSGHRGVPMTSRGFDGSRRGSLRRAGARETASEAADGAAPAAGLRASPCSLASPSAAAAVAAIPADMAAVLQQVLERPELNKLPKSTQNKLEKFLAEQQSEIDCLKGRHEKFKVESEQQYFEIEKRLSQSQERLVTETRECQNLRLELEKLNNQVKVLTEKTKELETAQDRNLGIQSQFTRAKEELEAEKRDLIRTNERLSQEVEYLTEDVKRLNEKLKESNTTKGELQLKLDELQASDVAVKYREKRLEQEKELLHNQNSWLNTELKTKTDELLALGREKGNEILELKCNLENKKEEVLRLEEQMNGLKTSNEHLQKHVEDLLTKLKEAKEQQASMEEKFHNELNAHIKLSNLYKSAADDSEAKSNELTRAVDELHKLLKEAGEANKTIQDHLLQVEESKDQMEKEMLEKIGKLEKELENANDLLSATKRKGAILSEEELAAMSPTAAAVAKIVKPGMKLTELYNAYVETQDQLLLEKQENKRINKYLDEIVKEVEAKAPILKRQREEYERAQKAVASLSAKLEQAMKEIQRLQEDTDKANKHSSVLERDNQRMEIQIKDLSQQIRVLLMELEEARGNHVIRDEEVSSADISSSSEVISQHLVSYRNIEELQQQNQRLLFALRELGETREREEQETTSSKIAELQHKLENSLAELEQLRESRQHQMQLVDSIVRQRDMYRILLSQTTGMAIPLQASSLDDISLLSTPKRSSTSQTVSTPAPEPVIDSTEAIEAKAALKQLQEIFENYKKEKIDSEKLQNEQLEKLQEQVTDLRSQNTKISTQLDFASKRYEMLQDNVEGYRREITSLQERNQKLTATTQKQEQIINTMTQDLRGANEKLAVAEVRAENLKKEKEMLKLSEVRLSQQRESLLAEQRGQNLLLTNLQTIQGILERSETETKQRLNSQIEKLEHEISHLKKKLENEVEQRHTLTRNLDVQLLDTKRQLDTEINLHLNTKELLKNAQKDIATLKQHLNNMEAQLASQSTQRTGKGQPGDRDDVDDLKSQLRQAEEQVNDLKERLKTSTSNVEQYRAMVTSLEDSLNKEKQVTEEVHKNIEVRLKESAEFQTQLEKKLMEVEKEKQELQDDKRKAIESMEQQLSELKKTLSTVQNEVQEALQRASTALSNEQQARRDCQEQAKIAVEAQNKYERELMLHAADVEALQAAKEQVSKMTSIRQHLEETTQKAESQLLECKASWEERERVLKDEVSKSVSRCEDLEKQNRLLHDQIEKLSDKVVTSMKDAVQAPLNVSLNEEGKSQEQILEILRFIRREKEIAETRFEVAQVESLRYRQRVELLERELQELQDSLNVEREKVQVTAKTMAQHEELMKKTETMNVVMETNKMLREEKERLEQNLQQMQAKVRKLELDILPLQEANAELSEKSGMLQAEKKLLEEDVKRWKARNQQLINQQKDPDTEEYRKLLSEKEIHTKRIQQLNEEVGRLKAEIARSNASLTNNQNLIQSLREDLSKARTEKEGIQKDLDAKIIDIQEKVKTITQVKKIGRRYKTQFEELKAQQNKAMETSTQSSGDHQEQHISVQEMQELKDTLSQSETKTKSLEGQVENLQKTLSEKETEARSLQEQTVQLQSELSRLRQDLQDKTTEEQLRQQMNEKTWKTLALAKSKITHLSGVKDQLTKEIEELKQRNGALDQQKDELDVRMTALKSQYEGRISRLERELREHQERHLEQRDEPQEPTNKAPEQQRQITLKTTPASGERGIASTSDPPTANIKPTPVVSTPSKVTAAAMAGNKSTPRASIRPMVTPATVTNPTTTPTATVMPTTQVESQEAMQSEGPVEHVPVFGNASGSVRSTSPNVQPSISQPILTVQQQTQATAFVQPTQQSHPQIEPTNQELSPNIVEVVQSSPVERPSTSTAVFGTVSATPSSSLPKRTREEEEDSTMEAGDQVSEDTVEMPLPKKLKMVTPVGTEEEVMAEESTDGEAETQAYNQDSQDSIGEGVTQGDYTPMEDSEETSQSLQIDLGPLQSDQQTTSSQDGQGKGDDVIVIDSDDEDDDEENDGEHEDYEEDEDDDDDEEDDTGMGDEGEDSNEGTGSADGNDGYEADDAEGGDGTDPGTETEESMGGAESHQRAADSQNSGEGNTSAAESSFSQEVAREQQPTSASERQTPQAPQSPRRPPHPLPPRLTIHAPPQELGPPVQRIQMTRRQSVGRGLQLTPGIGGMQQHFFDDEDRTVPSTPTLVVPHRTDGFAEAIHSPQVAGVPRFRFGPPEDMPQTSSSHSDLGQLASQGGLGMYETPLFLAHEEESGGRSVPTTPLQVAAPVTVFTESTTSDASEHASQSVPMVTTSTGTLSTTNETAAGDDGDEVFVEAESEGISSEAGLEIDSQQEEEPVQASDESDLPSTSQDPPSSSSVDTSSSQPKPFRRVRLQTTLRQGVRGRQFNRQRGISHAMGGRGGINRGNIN
T1 sequence (P16056 25-1379 limits assumed): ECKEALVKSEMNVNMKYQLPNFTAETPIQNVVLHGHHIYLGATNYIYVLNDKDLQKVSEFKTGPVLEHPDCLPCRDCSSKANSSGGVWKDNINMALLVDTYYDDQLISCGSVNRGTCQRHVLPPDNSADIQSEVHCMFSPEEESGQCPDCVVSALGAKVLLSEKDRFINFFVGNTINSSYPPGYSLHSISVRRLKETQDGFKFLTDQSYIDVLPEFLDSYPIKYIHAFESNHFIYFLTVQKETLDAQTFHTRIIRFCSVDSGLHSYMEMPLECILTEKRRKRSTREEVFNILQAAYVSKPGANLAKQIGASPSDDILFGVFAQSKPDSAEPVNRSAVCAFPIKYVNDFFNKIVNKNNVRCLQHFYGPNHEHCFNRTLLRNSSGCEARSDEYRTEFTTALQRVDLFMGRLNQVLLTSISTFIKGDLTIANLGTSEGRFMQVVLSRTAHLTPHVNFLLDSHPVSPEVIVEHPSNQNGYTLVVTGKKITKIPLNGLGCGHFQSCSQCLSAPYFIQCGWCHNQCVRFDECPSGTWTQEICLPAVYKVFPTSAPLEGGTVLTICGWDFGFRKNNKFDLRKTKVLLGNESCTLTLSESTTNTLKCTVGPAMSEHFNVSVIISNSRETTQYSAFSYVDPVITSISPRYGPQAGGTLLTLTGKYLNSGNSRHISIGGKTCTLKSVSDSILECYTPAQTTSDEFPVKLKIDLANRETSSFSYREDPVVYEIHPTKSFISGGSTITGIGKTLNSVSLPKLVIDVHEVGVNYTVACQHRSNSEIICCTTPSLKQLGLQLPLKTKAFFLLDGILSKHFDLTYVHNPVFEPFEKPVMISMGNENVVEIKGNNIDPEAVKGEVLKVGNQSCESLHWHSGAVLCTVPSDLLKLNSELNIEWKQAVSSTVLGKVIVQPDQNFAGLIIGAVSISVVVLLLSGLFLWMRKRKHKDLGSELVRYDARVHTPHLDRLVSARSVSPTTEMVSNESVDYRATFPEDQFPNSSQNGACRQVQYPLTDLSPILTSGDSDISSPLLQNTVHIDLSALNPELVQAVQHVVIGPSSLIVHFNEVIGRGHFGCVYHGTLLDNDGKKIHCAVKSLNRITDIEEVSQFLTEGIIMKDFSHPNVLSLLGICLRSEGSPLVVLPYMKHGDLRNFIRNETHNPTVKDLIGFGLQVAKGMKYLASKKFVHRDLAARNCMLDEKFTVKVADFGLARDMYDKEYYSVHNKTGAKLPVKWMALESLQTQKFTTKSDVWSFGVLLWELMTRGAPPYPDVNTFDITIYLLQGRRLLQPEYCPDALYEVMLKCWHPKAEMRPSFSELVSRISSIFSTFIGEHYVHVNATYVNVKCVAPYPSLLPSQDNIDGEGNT

Row | SMILES | inhibition [1] | inhibition [2] | further results
1 | c1ccc(COc2ccc(-c3cnc4nnc(Cc5ccc6ncccc6c5)n4n3)cc2)cc1 | 53.8% | 88% | 
2 | COc1cccc(-c2cnc3nnc(Cc4ccc5ncccc5c4)n3n2)c1 | 69.8% | 81% | 
3 | c1ccc(COc2ccc(-c3cnc4nnc(Cc5c[nH]c6ccccc56)n4n3)cc2)cc1 | 26.9% | 58% | 
4 | CC(C)(C)OC(=O)N1CCC(n2cc(-c3cnc4nnc(Cc5ccc6ncccc6c5)n4n3)cn2)CC1 | 68.9% | 86.6% | 
5 | c1cnc2ccc(Cc3nnc4ncc(-c5cnc6ccccc6c5)nn34)cc2c1 | 63.1% | 78% | 
6 | CCCn1cc(-c2cnc3nnc(C(F)(F)c4ccc5ncccc5c4)n3n2)cn1 |  |  | half-life [3]: 1.21 h; AUC(0-inf) [4]: 3390 ng·h/mL; Vd [5]: 3.2 L/kg; clearance [6]: 30.7 mL/min/kg; inhibition in vivo at 25 mg/kg [7]: 96.6%; Tmax [8]: 0.5 h; Cmax [9]: 1610 ng/mL; inhibition in vivo at 12.5 mg/kg [10]: 75.9%; bioavailability [11]: 61.6%; Activity (Mus musculus): Toxic
7 | c1ccc(-c2cnc3nnc(Cc4ccc5ncccc5c4)n3n2)cc1 | 58.4% | 80.9% | 
8 | Oc1cccc(-c2cnc3nnc(Cc4ccc5ncccc5c4)n3n2)c1 | 36.1% | 69.9% | 
9 | Cn1cc(-c2cnc3nnc(C(F)(F)c4ccc5ncccc5c4)n3n2)cn1 |  |  | clearance [12]: 22.3 mL/min/kg; AUC(0-inf) [4]: 780 ng·h/mL; Vd [13]: 0.81 L/kg; half-life [14]: 1.14 h; Tmax [8]: 2.5 h; Cmax [9]: 209 ng/mL; bioavailability [11]: 9.4%
10 | CCCn1cc(-c2cnc3nnc(Cc4ccc5ncccc5c4)n3n2)cn1 | 88.1% | 88.4% | 
11 | FC(F)(c1ccc2ncccc2c1)c1nnc2ncc(-c3ccco3)nn12 |  |  | half-life [3]: 1.53 h; AUC(0-inf) [4]: 2040 ng·h/mL; Vd [5]: 5.14 L/kg; clearance [6]: 39.5 mL/min/kg; inhibition in vivo at 25 mg/kg [7]: 65.8%; Tmax [8]: 0.42 h; Cmax [9]: 961 ng/mL; inhibition in vivo at 12.5 mg/kg [10]: 50.1%; bioavailability [11]: 48%
12 | O=[N+]([O-])c1cccc(-c2cnc3nnc(Cc4ccc5ncccc5c4)n3n2)c1 | 76.6% | 88.3% | 
13 | c1ccc(Cn2cc(-c3cnc4nnc(Cc5ccc6ncccc6c5)n4n3)cn2)cc1 | 68.3% | 89.5% | 
14 | Clc1ccc(-c2cnc3nnc(Cc4ccc5ncccc5c4)n3n2)cc1Cl | 82.2% | 83.5% | 
15 | Cn1cc(-c2ccc3nnc(C(F)(F)c4ccc5ncccc5c4)n3n2)cn1 [JNJ-38877605] | 70.8% | 72.2% | IC50 [15]: 0.95 nM
16 | Clc1ccc(-c2cnc3nnc(Cc4ccc5ncccc5c4)n3n2)cc1 | 69.2% | 80.6% | 
17 | Oc1cccc(-c2cnc3nnc(Cc4c[nH]c5ccccc45)n3n2)c1 | 8.2% | 10.2% | 
18 | Cn1cc(-c2cnc3nnc(Cc4ccc5ncccc5c4)n3n2)cn1 | 76.9% | 77.8% | 
19 | c1csc(-c2cnc3nnc(Cc4ccc5ncccc5c4)n3n2)c1 | 85.9% | 89.3% | 
20 | CCn1cc(-c2cnc3nnc(Cc4ccc5ncccc5c4)n3n2)cn1 | 85.5% | 97.1% | 
21 | Brc1ccc(-c2cnc3nnc(Cc4ccc5ncccc5c4)n3n2)cc1 | 75.8% | 83.6% | 
22 | c1cnc2ccc(Cc3nnc4ncc(-c5cnn(C6CCNCC6)c5)nn34)cc2c1 | 14.9% | 77% | 
23 | Brc1ccc(-c2cnc3nnc(Cc4c[nH]c5ccccc45)n3n2)cc1 | 9.9% | 17.3% | 
